Converted amounts (≈) assume the structure as drawn.
Legend:
Candida albicans [1] = assay: Inhibition of ABC efflux pumps in fluconazole susceptible Candida albicans 004B1 assessed as reduction in energy-dependent rhodamine 6G efflux in presence of 0.1 M glucose after 25 mins by fluorescence assay relative to control
How it was run: (§1)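 Cells grown in TSB at 37 °C for 8 h, washed, resuspended in glucose-free PBS at 1 × 10^8 cells. De-energized 45 min with 5 mM deoxyglucose plus 5 mM dinitrophenol. […] Washed, sampled 5–25 min, then 0.1 M glucose added. Absorbance 527 nm, R6G from standard curve.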

Candida albicans [2] = assay: Antifungal activity against fluconazole susceptible Candida albicans 0079gr in presence of fluconazole by CLSI protocol based broth microdilution method; assay type: functional
Candida albicans [3] = assay: Antifungal activity against fluconazole susceptible Candida albicans 004B1 by CLSI protocol based broth microdilution method; assay type: functional
How it was run: (§2)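 Clinical isolates and control strain subcultured at least twice on TSA, 37 °C, 48 h. MICs by CLSI M27-A3 broth microdilution; compounds dissolved in DMSO to 2000 μg mL–1 stock. Fluconazole positive control, culture, media and DMSO vehicle controls in each run. Duplicate experiments; MIC in μg mL–1.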

Candida albicans [4] = assay: Antifungal activity against fluconazole susceptible Candida albicans 004gr by CLSI protocol based broth microdilution method; assay type: functional; how it was run: as §2
Candida albicans [5] = assay: Antifungal activity against fluconazole susceptible Candida albicans 004B1 in presence of fluconazole by CLSI protocol based broth microdilution method; assay type: functional
Candida albicans [6] = assay: Antifungal activity against fluconazole resistant Candida albicans 167-2 in presence of fluconazole by CLSI protocol based broth microdilution method; assay type: functional
How it was run: (§3)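 Checkerboard-style combination with fluconazole at a 1 : 1 ratio, over concentrations 2–4 fold below each agent's MIC alone, by CLSI broth microdilution. Fractional inhibitory concentration index calculated and interpreted as synergy (<0.5), additive (0.5–1), indifferent or antagonistic.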

Candida albicans [7] = assay: Inhibition of ABC efflux pumps in fluconazole susceptible Candida albicans 0079gr assessed as reduction in energy-dependent rhodamine 6G efflux in presence of 0.1 M glucose after 25 mins by fluorescence assay relative to control; how it was run: as §1
Candida albicans [8] = assay: Inhibition of ABC efflux pumps in fluconazole resistant Candida albicans 167-1 assessed as reduction in energy-dependent rhodamine 6G efflux in presence of 0.1 M glucose after 25 mins […] relative to control
Candida albicans [9] = assay: Inhibition of ABC efflux pumps in fluconazole susceptible Candida albicans 003gr assessed as reduction in energy-dependent rhodamine 6G efflux in presence of 0.1 M glucose after 25 mins […] relative to control
Candida albicans [10] = assay: Inhibition of ABC efflux pumps in fluconazole susceptible Candida albicans 0072gr assessed as reduction in energy-dependent rhodamine 6G efflux in presence of 0.1 M glucose after 25 mins […] relative to control
Candida albicans [11] = assay: Antifungal activity against fluconazole resistant Candida albicans 167-1 in presence of fluconazole by CLSI protocol based broth microdilution method; assay type: functional; how it was run: as §3
Candida albicans [12] = assay: Antifungal activity against fluconazole susceptible Candida albicans 002B1 in presence of fluconazole by CLSI protocol based broth microdilution method; assay type: functional
Candida albicans [13] = assay: Antifungal activity against fluconazole susceptible Candida albicans 0072gr in presence of fluconazole by CLSI protocol based broth microdilution method; assay type: functional
Candida albicans [14] = assay: Antifungal activity against fluconazole resistant Candida albicans A171 in presence of fluconazole by CLSI protocol based broth microdilution method; assay type: functional; how it was run: as §3
Candida albicans [15] = assay: Antifungal activity against fluconazole susceptible Candida albicans 0079gr by CLSI protocol based broth microdilution method; assay type: functional; how it was run: as §2
Candida albicans [16] = assay: Antifungal activity against fluconazole susceptible Candida albicans 0072gr by CLSI protocol based broth microdilution method; assay type: functional; how it was run: as §2
Candida albicans [17] = assay: Antifungal activity against fluconazole susceptible Candida albicans 003gr by CLSI protocol based broth microdilution method; assay type: functional; how it was run: as §2
Candida albicans [18] = assay: Antifungal activity against Candida albicans ATCC 90028 in presence of fluconazole by CLSI protocol based broth microdilution method; assay type: functional
Candida albicans [19] = assay: Antifungal activity against fluconazole resistant Candida albicans A171 by CLSI protocol based broth microdilution method; assay type: functional
How it was run: (§4)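 Broth microdilution per CLSI M27-A3 against clinical C. albicans isolates. Strains sub-cultured at least twice on Tryptone Soya Agar, 37 °C, 48 h. Compounds dissolved in DMSO at 2000 μg mL–1 stock. Fluconazole positive control, plus culture, media and vehicle controls. Run in duplicate; MIC in μg mL–1.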

Candida albicans [20] = assay: Inhibition of ABC efflux pumps in fluconazole resistant Candida albicans A171 assessed as reduction in energy-dependent rhodamine 6G efflux in presence of 0.1 M glucose after 25 mins by fluorescence assay relative to control; how it was run: as §1
Candida albicans [21] = assay: Inhibition of ABC efflux pumps in fluconazole susceptible Candida albicans 004gr assessed as reduction in energy-dependent rhodamine 6G efflux in presence of 0.1 M glucose after 25 mins by fluorescence assay relative to control; how it was run: as §1
Candida albicans [22] = assay: Antifungal activity against fluconazole resistant Candida albicans 167-2 by CLSI protocol based broth microdilution method; assay type: functional; how it was run: as §4
Candida albicans [23] = assay: Antifungal activity against fluconazole resistant Candida albicans 167-1 by CLSI protocol based broth microdilution method; assay type: functional; how it was run: as §4
Candida albicans [24] = assay: Inhibition of ABC efflux pumps in fluconazole resistant Candida albicans 167-2 assessed as reduction in energy-dependent rhodamine 6G efflux in presence of 0.1 M glucose after 25 mins […] relative to control
Candida albicans [25] = assay: Antifungal activity against Candida albicans ATCC 90028 by CLSI protocol based broth microdilution method; assay type: functional; how it was run: as §2
Candida albicans [26] = assay: Antifungal activity against fluconazole susceptible Candida albicans 002B1 by CLSI protocol based broth microdilution method; assay type: functional; how it was run: as §2
Candida albicans [27] = assay: Antifungal activity against fluconazole susceptible Candida albicans 003gr in presence of fluconazole by CLSI protocol based broth microdilution method; assay type: functional
Candida albicans [28] = assay: Antifungal activity against fluconazole susceptible Candida albicans 004gr in presence of fluconazole by CLSI protocol based broth microdilution method; assay type: functional
Candida albicans [29] = assay: Inhibition of ergosterol biosynthesis in fluconazole resistant Candida albicans A171 at 0.5 to 1 times MIC relative to control; assay type: functional
How it was run: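 Total sterols quantified by alcoholic KOH extraction in cells grown in 50 ml TSB with compounds at MIC and ½ MIC; untreated and 8 μg mL–1 fluconazole controls. Spectral scan; ergosterol content from A281.5 and A230 absorbances, dilution factor and pellet weight, correcting for 24(28) DHE.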

Candida albicans [30] = assay: Inhibition of ABC efflux pumps in fluconazole susceptible Candida albicans 002B1 assessed as reduction in energy-dependent rhodamine 6G efflux in presence of 0.1 M glucose after 25 mins […] relative to control
Candida albicans [31] = assay: Inhibition of ergosterol biosynthesis in fluconazole susceptible Candida albicans ATCC 90028 at 0.5 to 1 times MIC relative to control; assay type: functional
How it was run: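 ATCC90028 grown in 50 ml TSB with MIC and ½ MIC of compound; untreated and 8 μg mL–1 fluconazole controls. Sterols extracted by alcoholic KOH method and spectrophotometrically scanned; ergosterol % calculated from A281.5 and A230 (E values 290 and 518) with dilution factor, per pellet weight.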

Row | SMILES | inhibition (Candida albicans [1]) [%] | fractional inhibitory concentration index (FICI) (Candida albicans [2]) | MIC (Candida albicans [3]) [µg/mL] | MIC (Candida albicans [4]) [µg/mL] | fractional inhibitory concentration index (FICI) (Candida albicans [5]) | fractional inhibitory concentration index (FICI) (Candida albicans [6]) | inhibition (Candida albicans [7]) [%] | inhibition (Candida albicans [8]) [%] | inhibition (Candida albicans [9]) [%] | inhibition (Candida albicans [10]) [%] | fractional inhibitory concentration index (FICI) (Candida albicans [11]) | fractional inhibitory concentration index (FICI) (Candida albicans [12]) | fractional inhibitory concentration index (FICI) (Candida albicans [13]) | fractional inhibitory concentration index (FICI) (Candida albicans [14]) | MIC (Candida albicans [15]) [µg/mL] | MIC (Candida albicans [16]) [µg/mL] | MIC (Candida albicans [17]) [µg/mL] | fractional inhibitory concentration index (FICI) (Candida albicans [18]) | MIC (Candida albicans [19]) [µg/mL] | inhibition (Candida albicans [20]) [%] | other results
1 | O=C1NC(c2ccccc2)=CC(c2ccccc2)N1 (stereo not drawn) | < 20 | 0.31 - 1.5 | 1 to 8 (≈ 4 to 32 µM) | 1 to 8 (≈ 4 to 32 µM) | 0.31 - 1.5 | 0.129 - 0.27 | < 20 | < 20 | < 20 | < 20 | 0.129 - 0.27 | 0.31 - 1.5 | 0.31 - 1.5 | 0.129 - 0.27 | 1 to 8 (≈ 4 to 32 µM) | 1 to 8 (≈ 4 to 32 µM) | 1 to 8 (≈ 4 to 32 µM) | 0.31 - 1.5 | 8 to 16 (≈ 32 to 63.9 µM) | < 20 | inhibition (Candida albicans [21]): < 20%; MIC (Candida albicans [22]): 8 to 16 µg/mL (≈ 32 to 63.9 µM); MIC (Candida albicans [23]): 8 to 16 µg/mL (≈ 32 to 63.9 µM); inhibition (Candida albicans [24]): < 20%; MIC (Candida albicans [25]): 1 to 8 µg/mL (≈ 4 to 32 µM); MIC (Candida albicans [26]): 1 to 8 µg/mL (≈ 4 to 32 µM); fractional inhibitory concentration index (FICI) (Candida albicans [27]): 0.31 - 1.5; fractional inhibitory concentration index (FICI) (Candida albicans [28]): 0.31 - 1.5; inhibition (INH) (Candida albicans [29]): 49 - 94%; inhibition (Candida albicans [30]): < 20%; inhibition (INH) (Candida albicans [31]): 66 - 99%
2 | O=C(/C=C/c1ccccc1)c1ccccc1 [CHALCONE] | < 20 | 0.75 - 4.38 | 31 to 62 (≈ 149 to 298 µM) | 31 to 62 (≈ 149 to 298 µM) | 0.75 - 4.38 | 0.562 - 0.62 | < 20 | < 20 | < 20 | < 20 | 0.562 - 0.62 | 0.75 - 4.38 | 0.75 - 4.38 | 0.562 - 0.62 | 31 to 62 (≈ 149 to 298 µM) | 31 to 62 (≈ 149 to 298 µM) | 31 to 62 (≈ 149 to 298 µM) | 0.75 - 4.38 | 31 to 62 (≈ 149 to 298 µM) | < 20 | inhibition (Candida albicans [21]): < 20%; MIC (Candida albicans [22]): 31 to 62 µg/mL (≈ 149 to 298 µM); MIC (Candida albicans [23]): 31 to 62 µg/mL (≈ 149 to 298 µM); inhibition (Candida albicans [24]): < 20%; MIC (Candida albicans [25]): 31 to 62 µg/mL (≈ 149 to 298 µM); MIC (Candida albicans [26]): 31 to 62 µg/mL (≈ 149 to 298 µM); fractional inhibitory concentration index (FICI) (Candida albicans [27]): 0.75 - 4.38; fractional inhibitory concentration index (FICI) (Candida albicans [28]): 0.75 - 4.38; inhibition (INH) (Candida albicans [29]): 49 - 94%; inhibition (Candida albicans [30]): < 20%; inhibition (INH) (Candida albicans [31]): 66 - 99%
3 | SC1=NC(c2ccccc2)=CC(c2ccccc2)N1 (stereo not drawn) | < 20 | 0.37 - 1.13 | 0.5 to 4 (≈ 1.88 to 15 µM) | 0.5 to 4 (≈ 1.88 to 15 µM) | 0.37 - 1.13 | 0.254 - 0.27 | < 20 | < 20 | < 20 | < 20 | 0.254 - 0.27 | 0.37 - 1.13 | 0.37 - 1.13 | 0.254 - 0.27 | 0.5 to 4 (≈ 1.88 to 15 µM) | 0.5 to 4 (≈ 1.88 to 15 µM) | 0.5 to 4 (≈ 1.88 to 15 µM) | 0.37 - 1.13 | 8 to 16 (≈ 30 to 60.1 µM) | < 20 | inhibition (Candida albicans [21]): < 20%; MIC (Candida albicans [22]): 8 to 16 µg/mL (≈ 30 to 60.1 µM); MIC (Candida albicans [23]): 8 to 16 µg/mL (≈ 30 to 60.1 µM); inhibition (Candida albicans [24]): < 20%; MIC (Candida albicans [25]): 0.5 to 4 µg/mL (≈ 1.88 to 15 µM); MIC (Candida albicans [26]): 0.5 to 4 µg/mL (≈ 1.88 to 15 µM); fractional inhibitory concentration index (FICI) (Candida albicans [27]): 0.37 - 1.13; fractional inhibitory concentration index (FICI) (Candida albicans [28]): 0.37 - 1.13; inhibition (INH) (Candida albicans [29]): 49 - 94%; inhibition (Candida albicans [30]): < 20%; inhibition (INH) (Candida albicans [31]): 66 - 99%

Source: ChEMBL document CHEMBL4257459, “Synergistic antifungal effect of cyclized chalcone derivatives and fluconazole against Candida albicans” (2017)
